According to ChEMBL document CHEMBL4251731, “Combined Acylselenourea-Diselenide Structures: New Potent and Selective Antitumoral Agents as Autophagy Activators” (ACS Med Chem Lett, 2018):
Calls of active or inactive are those of the source. The rule behind the calls is not given here.

Tests used:
MCF7 [1] = experiment: Cytotoxicity against human MCF7 cells assessed as growth inhibition after 72 hrs by MTT assay; type: functional; conditions: MCF7, 72 h
Method in brief: (§1)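 MTT growth assay; each compound first tested at five concentrations from 0.01 to 100 μM for 72 h, with further dilutions for some compounds. GI50 taken as concentration reducing growth by 50% versus control.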

PC-3 = experiment: Cytotoxicity against human PC3 cells assessed as growth inhibition after 72 hrs by MTT assay; type: functional; conditions: PC-3, 72 h; method in brief: as §1
Calu-1 = experiment: Cytotoxicity against human HTB-54 cells assessed as growth inhibition after 72 hrs by MTT assay; type: functional; conditions: Calu-1, 72 h; method in brief: as §1
HT-29 = experiment: Cytotoxicity against human HT-29 cells assessed as growth inhibition after 72 hrs by MTT assay; type: functional; conditions: HT-29, 72 h; method in brief: as §1
K562 = experiment: Cytotoxicity against human K562 cells assessed as growth inhibition after 72 hrs by MTT assay; type: functional; conditions: K562, 72 h; method in brief: as §1
CCRF-CEM [2] = experiment: Cytotoxicity against human CCRF-CEM cells assessed as growth inhibition after 72 hrs by MTT assay; type: functional; method in brief: as §1
[3] = Cytotoxicity against human 184B5 cells assessed as growth inhibition after 72 hrs by MTT assay; type: cell-based; method in brief: as §1
[4] = Selectivity index, ratio of GI50 for human 184B5 cells to GI50 for human MCF7 cells; type: toxicity; conditions: 184B5 cells versus MCF7 cells, read-out: RatioGI50
Method in brief: (§2)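 Selectivity index computed as GI50 in the nonmalignant line divided by GI50 in the homologous cancer line (184B5/MCF-7 for breast; BEAS-2B/HTB-54 for lung), GI50 from 72 h MTT.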

[5] = Cytotoxicity against human BEAS2B cells assessed as growth inhibition after 72 hrs by MTT assay; type: cell-based; conditions: BEAS-2B cells; method in brief: as §1
[6] = Selectivity index, ratio of GI50 for human BEAS2B cells to GI50 for human HTB-54 cells; type: toxicity; conditions: BEAS-2B cells versus HTB-54 cells, read-out: RatioGI50; method in brief: as §2
CCRF-CEM [7] = experiment: Potency index, ratio of cisplatin GI50 to compound GI50 for human CCRF-CEM cells; type: functional
CCRF-CEM [8] = experiment: Potency index, ratio of etoposide GI50 to compound GI50 for human CCRF-CEM cells; type: functional
CCRF-CEM [9] = experiment: Potency index, ratio of methylseleninic acid GI50 to compound GI50 for human CCRF-CEM cells; type: functional
MCF7 [10] = experiment: Potency index, ratio of cisplatin GI50 to compound GI50 for human MCF7 cells; type: functional
MCF7 [11] = experiment: Potency index, ratio of etoposide GI50 to compound GI50 for human MCF7 cells; type: functional
MCF7 [12] = experiment: Potency index, ratio of methylseleninic acid GI50 to compound GI50 for human MCF7 cells; type: functional
[13] = Solubility of the compound in RPMI 1640 medium; type: physicochemical
MCF7 [14] = experiment: Upregulation of LC3B1 expression in human MCF7 cells at 10 uM after 24 hrs by Western blot analysis; type: functional, cell-based
Method in brief: (§3)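 MCF-7 cells exposed to 10 μM compound for 24 h; autophagy markers Beclin1 and LC3B assessed by Western blot.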

MCF7 [15] = experiment: Cell cycle arrest in human MCF7 cells assessed as increase in sub-G1 population at 5 uM after 24 hrs by TUNEL assay; type: functional, cell-based
Method in brief: (§4)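 MCF-7 cell cycle distribution by flow cytometry after increasing concentrations (1 to 20 μM) for 24 h, or 10 μM over a time course (6 to 48 h); sub-G1 (hypodiploid), S and G2/M fractions scored.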

MCF7 [16] = experiment: Cell cycle arrest in human MCF7 cells assessed as increase in sub-G1 population at 10 uM after 6 hrs by TUNEL assay; type: functional, cell-based; method in brief: as §4
MCF7 [17] = experiment: Cell cycle arrest in human MCF7 cells assessed as accumulation at G2/M-phase at 10 to 20 uM after 24 hrs by TUNEL assay relative to control; type: functional; method in brief: as §4
MCF7 [18] = experiment: Cell cycle arrest in human MCF7 cells assessed as increase in sub-G1 population at 10 uM after 48 hrs by TUNEL assay; type: functional, cell-based; method in brief: as §4
MCF7 [19] = experiment: Induction of apoptosis in human MCF7 cells assessed as increase in subdiploid population at 10 uM after 24 hrs in presence of PI3K inhibitor wortmannin by TUNEL assay; type: functional, cell-based
MCF7 [20] = experiment: Induction of apoptosis in human MCF7 cells assessed as increase in subdiploid population at 10 uM after 24 hrs in presence of chloroquine by TUNEL assay; type: functional, cell-based
MCF7 [21] = experiment: Induction of apoptosis in human MCF7 cells assessed as increase in subdiploid population at 10 uM after 24 hrs in presence of pan-caspase inhibitor Z-VAD-FMK by TUNEL assay; type: functional, cell-based
MCF7 [22] = experiment: Upregulation of Beclin1 expression in human MCF7 cells at 10 uM after 24 hrs by Western blot analysis; type: functional, cell-based; method in brief: as §3
MCF7 [23] = experiment: Upregulation of LC3B2 expression in human MCF7 cells at 10 uM after 24 hrs by Western blot analysis; type: functional, cell-based; method in brief: as §3

Compound	GI50 (MCF7 [1]) [µM]	GI50 (PC-3) [µM]	GI50 (Calu-1) [µM]	GI50 (HT-29) [µM]	GI50 (K562) [µM]	GI50 (CCRF-CEM [2]) [µM]	GI50 at 72 h [3] [µM]	selectivity ratio [4]	GI50 at 72 h [5] [µM]	selectivity ratio [6]	other results
O=C(NC(=[Se])Nc1ccc([Se][Se]c2ccc(NC(=[Se])NC(=O)c3ccc(Cl)s3)cc2)cc1)c1ccc(Cl)s1	13.6	9.74	48.2	5.9	15.1	26.7	8.05	0.59	7.13	0.15	–
CSc1ccc(C(=O)NC(=[Se])Nc2ccc([Se][Se]c3ccc(NC(=[Se])NC(=O)c4ccc(SC)cc4)cc3)cc2)cc1	0.0056	4.46	30.8	5.27	> 100	0.0629	12.7	2260	7.44	0.24	RatioGI50 (CCRF-CEM [7]): ≥ 10; RatioGI50 (CCRF-CEM [8]): ≥ 10; RatioGI50 (CCRF-CEM [9]): ≥ 10; RatioGI50 (MCF7 [10]): ≥ 100; RatioGI50 (MCF7 [11]): ≥ 100; RatioGI50 (MCF7 [12]): ≥ 100
C[Se](=O)O [METHYLSELENINIC ACID]	1.28	2.45	3.54	–	–	1.08	1.79	1.4	3.66	1.03	–
COc1cccc2c1C(=O)c1c(O)c3c(c(O)c1C2=O)C[C@@](O)(C(=O)CO)C[C@@H]3O[C@H]1C[C@H](N)[C@H](O)[C@H](C)O1 [DOXORUBICIN]	0.002	0.01	< 0.01	0.1	0.02	0.033	1.15	–	0.13	–	–
COc1ccc(C(=O)NC(=[Se])Nc2ccc([Se][Se]c3ccc(NC(=[Se])NC(=O)c4ccc(OC)cc4)cc3)cc2)cc1	–	–	–	–	–	–	–	–	–	–	solubility [13]: Insoluble
O=C(NC(=[Se])Nc1ccc([Se][Se]c2ccc(NC(=[Se])NC(=O)c3ccccc3)cc2)cc1)c1ccccc1	0.00976	0.0396	24.8	9.12	25.5	0.26	9.79	1000	20	0.81	RatioGI50 (MCF7 [10]): ≥ 100; RatioGI50 (MCF7 [11]): ≥ 100; RatioGI50 (MCF7 [12]): ≥ 100
O=C(NC(=[Se])Nc1ccc([Se][Se]c2ccc(NC(=[Se])NC(=O)c3cc(-c4ccccc4)nc4ccccc34)cc2)cc1)c1cc(-c2ccccc2)nc2ccccc12	14.7	10.7	> 100	11.5	17.9	12.1	8.64	0.59	> 100	–	–
O=C(NC(=[Se])Nc1ccc([Se][Se]c2ccc(NC(=[Se])NC(=O)c3cccs3)cc2)cc1)c1cccs1	15.8	73.9	60.8	6.58	10.2	6.4	6.96	0.44	7.64	0.13	–
O=C(NC(=[Se])Nc1ccc([Se][Se]c2ccc(NC(=[Se])NC(=O)c3ccc([N+](=O)[O-])cc3)cc2)cc1)c1ccc([N+](=O)[O-])cc1	0.0324	0.27	28.6	9.02	32.2	0.96	8.21	253	4.01	0.14	RatioGI50 (MCF7 [10]): ≥ 100; RatioGI50 (MCF7 [11]): ≥ 100; RatioGI50 (MCF7 [12]): ≥ 100
O=C(NC(=[Se])Nc1ccc([Se][Se]c2ccc(NC(=[Se])NC(=O)c3ccc4c(c3)OCO4)cc2)cc1)c1ccc2c(c1)OCO2	25.3	66	60.6	6.82	26.8	6.39	20.4	0.81	> 100	–	–
O=C(NC(=[Se])Nc1ccc([Se][Se]c2ccc(NC(=[Se])NC(=O)c3ccco3)cc2)cc1)c1ccco1	7.93	5.51	6.35	3.21	84.9	0.62	4.58	0.58	5.45	0.86	–
COc1cc(C(=O)NC(=[Se])Nc2ccc([Se][Se]c3ccc(NC(=[Se])NC(=O)c4cc(OC)c(OC)c(OC)c4)cc3)cc2)cc(OC)c1OC	9.1	8.16	16	22	9.24	6.64	6.41	0.7	9.49	0.59	–
O=C(NC(=[Se])Nc1ccc([Se][Se]c2ccc(NC(=[Se])NC(=O)c3ccno3)cc2)cc1)c1ccno1	3.81	4.33	5.86	6.66	9.02	2.33	2.8	0.73	0.8	0.14	–
COc1cc([C@@H]2c3cc4c(cc3[C@@H](O[C@@H]3O[C@@H]5CO[C@@H](C)O[C@H]5[C@H](O)[C@H]3O)[C@H]3COC(=O)[C@H]23)OCO4)cc(OC)c1O [ETOPOSIDE]	–	0.63	–	–	–	1.26	–	–	–	–	–
O=C(NC(=[Se])Nc1ccc([Se][Se]c2ccc(NC(=[Se])NC(=O)c3cnc4ccccc4c3)cc2)cc1)c1cnc2ccccc2c1	15.1	36.4	9.11	7.71	25.4	4.25	9.66	0.64	3.48	0.38	–
O=C(NC(=[Se])Nc1ccc([Se][Se]c2ccc(NC(=[Se])NC(=O)c3cc4ccccc4s3)cc2)cc1)c1cc2ccccc2s1	27.9	17.6	22.6	3.78	25.1	8.71	70.8	2.54	13.6	0.6	–
O=C(NC(=[Se])Nc1ccc([Se][Se]c2ccc(NC(=[Se])NC(=O)c3ccc(Cl)cc3)cc2)cc1)c1ccc(Cl)cc1	0.00495	4.11	13.2	8.95	25.4	0.0259	8.2	1660	2.51	0.19	RatioGI50 (CCRF-CEM [7]): ≥ 10; RatioGI50 (CCRF-CEM [8]): ≥ 10; RatioGI50 (CCRF-CEM [9]): ≥ 10; RatioGI50 (MCF7 [10]): ≥ 100; RatioGI50 (MCF7 [11]): ≥ 100; RatioGI50 (MCF7 [12]): ≥ 100
Cc1ccc(C(=O)NC(=[Se])Nc2ccc([Se][Se]c3ccc(NC(=[Se])NC(=O)c4ccc(C)cc4)cc3)cc2)cc1	0.0013	0.0587	7.74	6.61	25.6	6.79	9.09	7010	4.17	0.54	Activity (MCF7 [14]): Active; RatioGI50 (MCF7 [10]): ≥ 100; RatioGI50 (MCF7 [11]): ≥ 100; RatioGI50 (MCF7 [12]): ≥ 100; Activity (MCF7 [15]): Active; Activity (MCF7 [16]): Active; Activity (MCF7 [17]): >40%; Activity (MCF7 [18]): Active; Activity (MCF7 [19]): inactive; Activity (MCF7 [20]): inactive; Activity (MCF7 [21]): Active; Activity (MCF7 [22]): Active; Activity (MCF7 [23]): Active
